Bioassay records: PubChem BioAssay, several laboratories
This is a sample that favours compounds with a hit; in the whole collection about 1.5% have one here.
NR1D1 modulator: modulates human Rev-erb alpha binding to DNA. actives 0.79% (n = 370,000). P20393. AID 1259318. activity, % at 10 µM. Rev-erbα–FITC-DNA binding, fluorescence polarization, 90 min;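 active = activity above about 14%, limit read from the data; passing the limit was not always enough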
PG9 Ab binder: PG9 antibody binding by small molecule. TR-FRET gp120-PG9 antibody binding. inhibition, % at 6.7 µM. actives 0.43% (n = 360,000). AID 624416; in the data active = inhibition above about 8.5%
NR2E3 ag-1: agonists of human nuclear receptor NR2E3. Q9Y5X4. GST-NR2E3/biotin-RetCOR TR-FRET, 1536-well. inhibition of corepressor binding, % at 4.78 µM. actives 0.12% (n = 320,000);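 active = percent inhibition above the cutoff of mean plus 3 SD of all tested compounds, set per screening campaign, cut at about 20% in these data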
Target sequence (Q9Y5X4 whole entry, looked up): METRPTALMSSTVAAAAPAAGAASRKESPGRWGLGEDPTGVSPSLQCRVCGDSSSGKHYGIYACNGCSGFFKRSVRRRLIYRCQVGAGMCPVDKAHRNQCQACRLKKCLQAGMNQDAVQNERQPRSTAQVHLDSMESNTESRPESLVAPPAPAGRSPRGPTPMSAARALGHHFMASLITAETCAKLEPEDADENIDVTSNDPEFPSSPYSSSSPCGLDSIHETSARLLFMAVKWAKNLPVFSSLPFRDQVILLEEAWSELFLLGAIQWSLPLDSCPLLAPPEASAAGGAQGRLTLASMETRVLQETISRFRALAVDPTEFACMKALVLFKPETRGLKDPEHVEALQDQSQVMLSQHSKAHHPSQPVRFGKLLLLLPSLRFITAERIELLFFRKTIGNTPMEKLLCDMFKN
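Material: NR2E3–RetCOR corepressor complex | Quantity: 1.35 nM GST-tagged NR2E3 final | Schedule: 5 h at 4 °C | Replication: Singlicate compound wells | Reagent: RetCOR corepressor, biotinylated, 7 nM | Controls: Biotin wells as high control, 0.6% DMSO wells as low control | Signal: TR-FRET, Eu(K)-anti-GST donor, streptavidin-D2 acceptor, ex 340, em 617/671 nm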
NR2E3 ag-2: human photoreceptor-specific nuclear receptor agonism. Q9Y5X4. CHO-S Gal4-NCOR/VP16-NR2E3 two-hybrid, luciferase. inhibition of corepressor binding, % at 3.98 µM. actives 0.35% (n = 360,000). AID 602229;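 active = inhibition above the mean of all tested compounds plus 3 SD, cut at about 70% in these data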;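 note: higher means lower luciferase signal from less NR2E3 corepressor binding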
PG9 bind confirm: PG9 antibody binding, confirmed. AID 651571. inhibition, % at 6.7 µM. actives 90% (n = 1,500). TR-FRET PG9 antibody binding, biochemical. shares compounds with PG9 Ab binder; in the data active = inhibition above about 9%
PGV04 counter: binds control antibody PGV04 in PG9 binder counter-screen; shares compounds with PG9 Ab binder; TR-FRET PGV04 antibody-gp120 binding, biochemical; inhibition, % at 6.7 µM; actives 95% (n = 1,500); AID 651604; in the data active = inhibition above about 9.5%
PG9 binder DR: small molecules binding HIV-1 gp120 antibody PG9. shares compounds with PG9 Ab binder. TR-FRET PG9 antibody-gp120 binding inhibition. IC50, µM. 95 tested, under 10 active; in the data active = IC50 below about 10 µM
PGV04 binding DR: binds control antibody PGV04 in PG9 counter-screen; actives 20% (n = 95); TR-FRET binding to control antibody PGV04; IC50, µM; shares compounds with PG9 Ab binder; AID 651937
PG126 binding DR: counter-screen for PG9 binders: binding to control antibody PG126. shares compounds with PG9 Ab binder. TR-FRET binding to antibody PG126, counterscreen. AID 651939. IC50, µM. actives 20% (n = 95)
Numbers stand for hits; i = inactive; nt = no result given. Cut-off read from the data, not from the text of the source, unless noted: active = IC50 below about 9 µM; inactive = the rest.

SMILES	NR1D1 modulator	PG9 Ab binder	NR2E3 ag-1	NR2E3 ag-2	PG9 bind confirm	PGV04 counter	others
Cc1ccc(C(=O)Nc2ccc(NC(=O)c3ccccc3Cl)c(C)c2)cc1	i	29	nt	i	26	39
CC(=O)c1c(C)oc2ccc(NS(=O)(=O)c3cccs3)cc12	i	i	i	i	nt	nt
CCCN1C(=O)C2(C(C(=O)c3ccc(C)o3)=C(O)C(=O)N2CCCOC)c2ccccc21 (stereo not given)	i	9.2	i	i	18	22
COc1ccc(OC)c(NC(=O)CSc2nncc3ccccc23)c1	i	13	i	i	i	10
Cc1nc(N2CCN(C(=O)COc3ccccc3C)CC2)c2c3c(sc2n1)CCCC3	i	nt	nt	nt	nt	nt
O=C(OCCN1CCN(C2CN(Cc3cn(Cc4ccccc4Cl)nn3)S(=O)(=O)C2)CC1)c1cc2ccccc2o1 (stereo not given)	i	nt	nt	nt	nt	nt
Cc1cc(SCC(=O)NC2(C#N)CCCCC2)nc2c(C)cccc12	i	23	i	i	31	37
Cc1c(C(C)C)c(=O)n(-c2ccc(S(=O)(=O)N3CCOCC3)cc2)n1C	i	i	i	i	nt	nt
Cc1ccc(-n2c(SCC(=O)Nc3ccccc3-c3ccccc3)nnc2-c2cnccn2)cc1	i	nt	nt	nt	nt	nt
Cc1ccc(NC(=O)CCn2cnc3ccccc3c2=O)cc1Cl	i	13	i	i	18	23
N#Cc1c(SCC(=O)O)nc(-c2ccccc2)c2c1CCCC2	i	13	i	i	19	24
COc1nc(-c2ccc(C)cc2)ccc1-c1noc(-c2ccco2)n1	i	i	i	i	nt	nt
O=C(COc1ncnc2cc([N+](=O)[O-])ccc12)N(CCc1ccccc1)Cc1ccccc1	i	16	i	i	26	41
CC1CCCCC1C(=O)N1CCC(Oc2cccnc2)CC1 (stereo not given)	i	nt	nt	nt	nt	nt
CC(=O)c1ccc(S(=O)(=O)Nc2ccc(-n3cnnn3)cc2)cc1	i	i	i	i	nt	nt
Cc1nn(-c2ccccc2)c2sc(C(=O)NC3CCCC3)cc12	i	nt	nt	nt	nt	nt
O=S(=O)(NCc1ccncc1)c1ccc(F)c(F)c1	i	i	nt	i	nt	nt
C/C(=N\Nc1ncc(Cl)cc1Cl)c1ccccn1	nt	nt	nt	i	nt	nt
CCn1c2ccccc2c2cc(CN3CCN(S(=O)(=O)Cc4ccccc4)CC3)ccc21	i	14	i	i	16	26
O=C(Nc1ccc(F)cc1F)C1CCN(c2nnc(-n3cccc3)s2)CC1	i	nt	nt	nt	nt	nt
CCc1cc2c(SCC(=O)NC(=O)c3cccn3C)ncnc2s1	i	21	i	i	18	34
O=C(Nc1cccc(-c2ccc(N3CCOCC3)nn2)c1)c1ccc(Cl)cc1	i	i	i	i	nt	nt
CC(C)CNC(=O)CC1Oc2ccccc2NC1=O (stereo not given)	i	nt	nt	nt	nt	nt
CCOc1ccccc1-c1nc(C(N)=O)c2[nH]c(=O)n(-c3ccccc3)c2n1	i	19	i	i	28	58
CCc1cc2cc(C(=O)N3CCN(c4ccccc4)CC3)sc2s1	i	20	i	i	36	40
SMILES	NR1D1 modulator	PG9 Ab binder	NR2E3 ag-1	NR2E3 ag-2	PG9 bind confirm	PGV04 counter	others
CCCCNC(=O)C(NC(=O)c1cccc(C(F)(F)F)c1)C(=O)c1ccccc1 (stereo not given)	i	27	nt	i	41	55
Cc1ccc(-n2c(SCC(N)=O)nc3c(c2=O)C2(CCCC2)Cc2ccccc2-3)cc1	i	11	i	i	23	32
O=C(Nc1c(Br)cc2c(c1Br)Cc1ccccc1-2)C(Cl)Cl	i	28	nt	i	25	38
CCCC(=O)Nc1nc(C)c(C(C)=O)s1	i	32	i	i	36	49
COCCCN1C(=O)C(=O)/C(=C(/O)c2ccc(OC(C)C)cc2)C1c1cccnc1 (stereo not given)	i	10	i	i	14	19
CCOc1ccc(Nc2nc3c(C)cccc3cc2C#N)cc1	i	12	i	i	15	26
O=C(CSc1ncnc2ccccc12)Nc1cccc(S(=O)(=O)N2CCOCC2)c1	i	i	i	i	nt	nt
CCc1noc(C)c1C(=O)Nc1ccc(F)c(F)c1	i	i	i	i	nt	nt
O=C(Nc1nc2c(Br)cc(Br)cc2c(=O)s1)c1ccco1	i	30	i	i	58	63
COc1cccc(-c2nnc(NC(=O)Cc3cccs3)s2)c1	i	13	i	i	18	39
N#Cc1c(N)nc(-c2ccccc2)nc1-c1ccccc1	i	i	i	i	nt	nt
CC(C)(C)C(=O)NC(NC(=O)C(C)(C)C)c1ccc([N+](=O)[O-])cc1	i	i	i	i	nt	nt
Cc1cc(C)c2c(=O)[nH]c(SCC(=O)c3ccc(C(C)C)cc3)nc2n1	i	32	i	i	59	76
COc1ccccc1-c1c(C(F)(F)F)oc2cc(OCC(=O)Nc3ccccc3C(F)(F)F)ccc2c1=O	i	12	i	i	20	37
S=c1nc[nH]c2c1[nH]c1ccccc12	i	79	i	i	48	29	PG9 binder DR=i;PGV04 binding DR=i;PG126 binding DR=i
O=S(=O)(NCCN1CCOCC1)c1ccc2ccccc2c1	i	i	nt	i	nt	nt
COc1ccc(C2c3ccccc3NC3C2C(=O)N(Cc2ccc(OC)cc2OC)[C@H]3Cc2ccccc2)cc1 (stereo not given in full)	i	nt	nt	nt	nt	nt
COc1cc(N)c(C(=O)c2nccc3cc(OC)c(OC)cc23)cc1OC	i	i	i	i	nt	nt
O=C(Nc1ccc(N2C(=O)C3CCCCC3C2=O)cc1Cl)c1cccs1 (stereo not given)	i	18	i	i	30	46
COc1ccc2[nH]c(=O)c(COC(=O)c3cccs3)cc2c1	i	33	i	i	16	26
Cc1ccc(C(=O)C2=C(O)C(=O)N(Cc3cccnc3)C2c2cccc([N+](=O)[O-])c2)o1 (stereo not given)	i	i	i	i	nt	nt
O=C(Nc1cc(F)cc(F)c1)c1sc(Cl)nc1-c1ccccc1	i	9.6	i	i	14	42
Cc1nc(N2CCN(c3ccccn3)CC2)c2c(C)c(C(=O)Nc3ccc(Cl)cc3)sc2n1	i	i	i	i	nt	nt
CCC(=O)c1cn(CC(=O)Nc2ccc(C)cc2)c2ccccc12	i	11	i	i	13	18
O=c1oc2ccccc2cc1-c1ccc(O)cc1	i	i	i	i	nt	nt
